# Screens as filed in PubChem.
# Most compounds without a hit are left out; they make up all but 2.6% or so of the library.
# NSD2 HMT inh – NSD2 histone methyltransferase inhibitors, primary screen, biochemical, AlphaScreen, single concentration, set 2; Histone-lysine N-methyltransferase NSD2 (Homo sapiens), O96028; NSD2 peptide methylation, 120 min; inhibition, % at 12.5 µM; actives 0.54% (n = 310,000); in the data active = inhibition above about 50%
# UCH37 inh – inhibitors of human UCH37 deubiquitinase, primary screen, biochemical, Ub-AMC cleavage, fluorescence. Ubiquitin carboxyl-terminal hydrolase isozyme L5 (Homo sapiens), Q9Y5K5. purified proteasome/UCH37. inhibition, % (test concentration not listed). actives 0.33% (n = 330,000);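 active = mean inhibition over replicate wells above about 20%, limit read from the data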
# Target sequence (Q9Y5K5 whole entry, looked up): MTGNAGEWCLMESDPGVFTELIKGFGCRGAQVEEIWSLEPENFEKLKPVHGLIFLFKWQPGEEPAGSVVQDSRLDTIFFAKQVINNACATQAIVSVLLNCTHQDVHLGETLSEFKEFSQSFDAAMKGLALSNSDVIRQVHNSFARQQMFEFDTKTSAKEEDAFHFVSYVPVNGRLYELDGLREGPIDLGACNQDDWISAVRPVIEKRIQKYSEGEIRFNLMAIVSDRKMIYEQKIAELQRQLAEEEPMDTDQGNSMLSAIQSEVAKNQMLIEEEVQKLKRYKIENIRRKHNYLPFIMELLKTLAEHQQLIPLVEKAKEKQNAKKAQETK
#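 Test system – human UCH37 enzyme supplied as purified proteasome complex · Incubation – 30 min preincubation with enzyme, 25 min cleavage at room temperature · Detection – AMC fluorescence from Ub-AMC cleavage, excitation 355 nm, emission 460 nm · Benchmarks – no-proteasome wells (full inhibition) and compound-free wells (no inhibition)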
# SIRT5 block – SIRT5 desuccinylase inhibitors, primary screen, biochemical, fluorescence imaging, single point, set 5; NAD-dependent protein deacylase sirtuin-5, mitochondrial (Homo sapiens), Q9NXA8; Purified SirT5, succinyl-peptide AMC, trypsin-coupled fluorescence; inhibition, % at 15 µM; actives 1.1% (n = 330,000); AID 652115, 2013; in the data active = inhibition above about 15%
# FGF22 binding – binders of human FGF22 protein, primary screen, FGF22 synaptogenesis inhibitor project, biophysical, thermal shift, single point; Fibroblast growth factor 22 (Homo sapiens), Q9HCT0; recombinant FGF22 thermal shift, SYPRO orange fluorescence; percent of sucrose octasulfate shift, DMSO zero; activity (Tm shift, normalised), % at 9.99 µM; actives 1.5% (n = 340,000); AID 651658, 2012;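 active = mean Tm shift, scaled 0 neutral to 100 positive control, at about 1.3% or above, every replicate too, limit read from the data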
# CASP6 VEID inh – human caspase-6 inhibitors, primary screen, biochemical, VEID-R110 fluorescence, single point, set 2. P55212. purified caspase-6, Z-VEID-R110 cleavage fluorescence. inhibition, % at 12.5 µM. actives 0.53% (n = 350,000). AID 686996, 2013;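 active = mean inhibition across replicates at least about 35%, with every replicate also reaching that limit, limit read from the data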
# Target sequence (P55212 24-179 limits assumed): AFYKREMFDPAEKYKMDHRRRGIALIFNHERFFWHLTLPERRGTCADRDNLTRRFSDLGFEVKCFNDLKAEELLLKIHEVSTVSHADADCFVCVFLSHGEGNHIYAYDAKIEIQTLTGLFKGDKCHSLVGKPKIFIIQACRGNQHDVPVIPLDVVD
# Target sequence (P55212 194-293 limits assumed): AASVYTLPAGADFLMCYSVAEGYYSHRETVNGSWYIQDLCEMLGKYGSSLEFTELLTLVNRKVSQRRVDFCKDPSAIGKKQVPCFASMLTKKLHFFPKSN
# AlphaScreen art – AlphaScreen signal interference with preloaded methylated product, dose response, artefact control for NSD2 inhibitor project, biochemical, cherry-picked samples; AlphaScreen artifact counterscreen, preloaded methylated H4 peptide; AC35, µM (doses to about 10 µM); shares compounds with NSD2 HMT inh; actives 9.4% (n = 1,500); call rule not given here
# Numbers stand for hits; 0 = inactive; - = not tested or not shown.
SMILES,NSD2 HMT inh,UCH37 inh,SIRT5 block,FGF22 binding,CASP6 VEID inh,AlphaScreen art
C[C@@H]1CN([C@H](C)CO)C(=O)c2cccc(NC(=O)CCCCCC(=O)Nc3ccccc3N)c2O[C@H]1CN(C)C(=O)Nc1ccc2c(c1)OCO2,-,-,0,0,0,-
C[C@@H]1CN([C@H](C)CO)C(=O)c2cccc(NC(=O)Nc3ccc4c(c3)OCO4)c2O[C@@H]1CN(C)Cc1ccc(C(F)(F)F)cc1,-,-,0,0,0,-
Cc1cccc(S(=O)(=O)N2C[C@H]3[C@@H](c4ccccc42)[C@H](CO)N3C(=O)CC2CC2)c1,-,-,0,0,0,-
O=C(NN=Cc1ccc(OC(=O)c2ccco2)cc1)c1ccccn1,-,0,-,-,-,-
COc1ccc(N(CC(=O)Nc2ccc(C)c(C)c2)S(=O)(=O)c2c(C)noc2C)cc1,0,0,0,0,0,-
O=C1CCCC(O)=C1N=Nc1ccc(C(=O)O)cc1,95.6,0,33.2,0,37.8,0
COc1ccc(-n2c3nc4ccccc4nc3c3c(=N)oc(C)nc32)cc1,115.3,0,-,-,-,0
C=CCn1c(N)c(C(=O)NCC2CCCO2)c2nc3ccccc3nc21 (stereo not given),99,0,-,-,-,0
CCOC(=O)[C@]12CCCC=C1N(Cc1ccco1)C(=O)[C@H](CC(=O)NCCCOC)C2,-,-,0,0,0,-
C[C@H](CO)N1C[C@H](C)[C@@H](CN(C)Cc2ccc(-c3ccccc3)cc2)Oc2cc(C#C[C@@H](C)O)ccc2S1(=O)=O,-,-,0,0,0,-
CN1CCN(C(=O)[C@H]2[C@H](CO)[C@H]3Cn4c(cccc4=O)[C@H]3N2Cc2ccccc2F)CC1,-,-,0,0,0,-
CCOC(=O)C1(C)CCCN1C(=O)c1cccc(F)c1 (stereo not given),59,-,0,0,0,0
O=Nc1c(O)ccc2cc(S(=O)(=O)O)ccc12,0,0,-,-,-,-
C=CCn1c(SCC(=O)N2CCN(c3ccccc3)CC2)nnc1-c1ccco1,84,0,0,-,0,0
COc1ccc(-c2ccc(C=NNC(=O)c3cccnc3)o2)c([N+](=O)[O-])c1,-,0,-,-,-,-
CC1CCN(C(=O)c2[nH]cnc2C(=O)NCc2ccccc2)CC1,-,0,0,0,0,-
CCN(C(=O)/C=C/c1ccc2c(c1)OCO2)c1ccccc1,61.7,0,-,-,-,0
O=C(/C=C/c1ccco1)Nc1ccccc1C(=O)O,73,0,0,-,-,0
Cc1noc(C)c1NC(=O)Nc1cccc2c1O[C@@H](CN(C)Cc1ccc(Oc3ccccc3)cc1)[C@@H](C)CN([C@@H](C)CO)C2=O,-,-,0,0,0,-
CN1CCN(/N=C/c2nc(-c3ccccc3Cl)n3ccccc23)CC1,67,-,-,-,-,0
C[C@H](CO)N1C[C@H](C)[C@@H](CN(C)S(=O)(=O)c2ccc(Cl)cc2)Oc2ccc(NC(=O)Cc3ccccc3)cc2C1=O,-,-,0,0,0,-
CC(C(=O)O)N1C(=O)/C(=C/C=C/c2ccco2)SC1=S (stereo not given),176,0,-,-,-,4.3µM
O=S(=O)(c1ccccc1F)N1CCCCN2[C@H](CO)[C@@H](c3ccc(-c4cncnc4)cc3)[C@H]2C1,-,-,0,0,-,-
CCC(C)(C)NC(=O)CN(Cc1cccs1)C(=O)CNS(=O)(=O)c1ccc(C)cc1,0,0,-,-,-,-
Fc1cccc(NC(=S)N2CCN(c3ccccn3)CC2)c1,0,0,0,0,0,-
SMILES,NSD2 HMT inh,UCH37 inh,SIRT5 block,FGF22 binding,CASP6 VEID inh,AlphaScreen art
CC(C)c1nnc(NC(=O)Cc2cccs2)s1,-,0,0,0,0,-
CC(C)Cc1nnc(NS(=O)(=O)c2ccc([N+](=O)[O-])cc2)s1,0,0,0,0,0,-
Cc1ccc(S(=O)(=O)N[C@@H]2CC[C@H](CC(=O)O)O[C@@H]2CO)cc1,-,-,0,0,0,-
Cc1cccnc1Nc1nc(-c2ccc(O)c(O)c2)cs1,51,0,0,0,0,0
Cc1cccc(C)c1OCC(O)CNS(=O)(=O)c1ccccc1C(=O)N1CCCCC1 (stereo not given),105,0,-,-,-,0
Cc1cc(C)nc(NS(=O)(=O)c2ccc(NC(=O)c3ccccc3Br)cc2)n1,65,-,0,0,0,0
CC(C)C#Cc1ccc2c(c1)O[C@@H](CN(C)C(=O)c1cccc(F)c1)[C@H](C)CN([C@H](C)CO)S2(=O)=O,-,-,0,0,0,-
O=C(NCc1ccco1)C1CC(c2ccc(F)cc2)=NO1 (stereo not given),0,0,0,0,0,-
O=C(O)CN1C(=O)/C(=C/c2ccc(SCc3ccccc3)o2)SC1=S,54.0,0,0,-,51.6,0
Cc1cc(SCC(=O)c2ccc(O)c(O)c2)nc2ccccc12,67.0,0,0,0,0,0
N#CCC(=O)c1sccc1-n1cccc1,91.9,0,0,0,0,0
COCCN(C(=O)CCC(=O)Nc1ccccn1)C(C(=O)NC(C)C)c1ccc(C)cc1 (stereo not given),60,0,0,0,-,0
CC1=CCC2C(=O)N(c3cccc(C(=O)N(C)C4CCCCC4)c3)C(=O)C2C1 (stereo not given),89,0,-,-,-,0
Cc1ccc(NC(=O)O/N=C/c2ccc(F)cc2)cc1,0,-,0,0,0,-
CC(=O)NCCN1C(=O)C2C3c4ccccc4C(c4ccccc43)C2C1=O (stereo not given),76,0,0,-,0,0
Cc1ccc(S(=O)(=O)NC(C(=O)N2CCOCCOCCOCC2)C(C)C)cc1 (stereo not given),0,0,0,0,0,-
CCN(CC)c1ccc(NC(=O)COC(=O)c2ccc3ccccc3n2)cc1,106.6,0,-,-,-,0
CC(NC(=O)c1cccc(Br)c1)c1ccccc1 (stereo not given),96.5,0,0,0,0,0
CC(=O)N1[C@@H]2c3ccc(C4=CCCC4)c(=O)n3C[C@H]1[C@H](CO)[C@H]2C(=O)N[C@H](C)c1ccccc1,-,-,0,-,0,-
O=C(NCc1ccco1)c1scc2c1OCCO2,90.1,0,-,-,-,0
CSc1ccc(C(=O)C2CCCN(C(=O)c3cccnc3SC)C2)cc1 (stereo not given),0,0,0,0,0,-
COCCN(C(=O)CNC(=O)c1ccco1)C(C(=O)NC1CCCC1)c1ccc(OC)cc1 (stereo not given),110,0,0,0,0,0
CC(=NNC(=O)c1ccccc1OCCOc1ccccc1)c1ccccc1F,-,0,-,-,-,-
COc1ccc2c3c(n(C)c2c1)[C@H](CO)N(C(C)=O)CC31CN(C(=O)Nc2ccc(F)cc2)C1,-,-,0,0,0,-
CCOC(=O)c1c(NC(=O)COC)sc2c1CCCC2,57.1,0,-,-,-,0
